From ChEMBL document CHEMBL3352465, “The SAR development of substituted purine derivatives as selective CB2 agonists for the treatment of chronic pain” (Bioorg Med Chem Lett, 2014)
In brackets after ≈: the same amount, converted by molar mass. Blank lines part the entries; values can stand above or below the compound they belong to. Activity calls are given as the source filed them. The rule behind the calls is not given here.

Columns and labels:
Cannabinoid receptor 1 = Cannabinoid receptor 1 (Homo sapiens, UniProt P21554); test: Agonist activity at human CB1 receptor expressed in Sf9 cells by [35S]-GTPgammaS binding assay; assay type: functional
Chain of Cannabinoid receptor 1 (P21554 whole entry): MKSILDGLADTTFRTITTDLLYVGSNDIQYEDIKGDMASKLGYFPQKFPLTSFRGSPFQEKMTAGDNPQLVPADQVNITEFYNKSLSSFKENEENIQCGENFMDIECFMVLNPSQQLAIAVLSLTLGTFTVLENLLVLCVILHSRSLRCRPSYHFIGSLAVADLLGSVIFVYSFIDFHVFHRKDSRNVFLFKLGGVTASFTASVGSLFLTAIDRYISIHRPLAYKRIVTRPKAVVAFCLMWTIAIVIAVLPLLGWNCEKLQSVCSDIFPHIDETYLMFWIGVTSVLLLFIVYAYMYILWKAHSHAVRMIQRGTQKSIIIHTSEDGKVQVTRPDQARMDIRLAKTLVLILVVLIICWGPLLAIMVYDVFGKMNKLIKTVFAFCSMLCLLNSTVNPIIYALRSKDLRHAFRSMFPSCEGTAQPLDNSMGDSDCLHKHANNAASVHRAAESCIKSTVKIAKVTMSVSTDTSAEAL

Cannabinoid receptor 2 [1] = molecular target: T1, Cannabinoid receptor 2 (Homo sapiens, UniProt P34972); test: Agonist activity at human CB2 receptor expressed in CHO cells by [35S]-GTPgammaS binding assay; assay type: functional, cell-based
T1 sequence (P34972 whole entry): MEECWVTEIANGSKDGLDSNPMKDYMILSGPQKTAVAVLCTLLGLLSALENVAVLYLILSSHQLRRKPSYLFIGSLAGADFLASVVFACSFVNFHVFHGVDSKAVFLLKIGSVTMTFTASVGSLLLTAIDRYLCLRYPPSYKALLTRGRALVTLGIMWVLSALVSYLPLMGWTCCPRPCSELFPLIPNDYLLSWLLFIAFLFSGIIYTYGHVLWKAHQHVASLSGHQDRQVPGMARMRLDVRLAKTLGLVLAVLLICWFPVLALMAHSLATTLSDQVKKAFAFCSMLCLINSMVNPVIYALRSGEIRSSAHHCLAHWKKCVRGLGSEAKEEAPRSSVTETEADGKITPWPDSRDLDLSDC

Cannabinoid receptor 2 [2] = molecular target: T1, Cannabinoid receptor 2; test: Agonist activity at human CB2 receptor expressed in CHO cells by [35S]-GTPgammaS binding assay relative to control; assay type: functional, cell-based
[3] = Drug metabolism in human liver microsomes at 2 uM after 0.5 hr by LC/MS/MS analysis; assay type: ADME; details: read-out: Drug metabolism
Rattus norvegicus [4] = organism: Rattus norvegicus; test: Inhibition of GABA gated chloride channel in rat cortex at 10 uM by radioligand binding assay
Method in brief: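 Radioligand binding to GABA-gated chloride channels from rat, run by an outside contract lab.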

[5] = Drug metabolism in rat liver microsomes at 2 uM after 0.5 hr by LC/MS/MS analysis; assay type: ADME; details: read-out: Drug metabolism
[6] = Drug metabolism in dog liver microsomes at 2 uM after 0.5 hr by LC/MS/MS analysis; assay type: ADME, Canis lupus familiaris; details: read-out: Drug metabolism
[7] = Clearance in Sprague-Dawley rat at 1 mg/kg, iv; assay type: ADME, organism-based; set-up: dose 1 mg/kg, route intravenous; details: in vivo
Cytochrome P450 2C9 = Cytochrome P450 2C9 (Homo sapiens, UniProt P11712); test: Effect on CYP2C9 (unknown origin) up to 10 uM; assay type: ADME
Chain of Cytochrome P450 2C9 (P11712 whole entry): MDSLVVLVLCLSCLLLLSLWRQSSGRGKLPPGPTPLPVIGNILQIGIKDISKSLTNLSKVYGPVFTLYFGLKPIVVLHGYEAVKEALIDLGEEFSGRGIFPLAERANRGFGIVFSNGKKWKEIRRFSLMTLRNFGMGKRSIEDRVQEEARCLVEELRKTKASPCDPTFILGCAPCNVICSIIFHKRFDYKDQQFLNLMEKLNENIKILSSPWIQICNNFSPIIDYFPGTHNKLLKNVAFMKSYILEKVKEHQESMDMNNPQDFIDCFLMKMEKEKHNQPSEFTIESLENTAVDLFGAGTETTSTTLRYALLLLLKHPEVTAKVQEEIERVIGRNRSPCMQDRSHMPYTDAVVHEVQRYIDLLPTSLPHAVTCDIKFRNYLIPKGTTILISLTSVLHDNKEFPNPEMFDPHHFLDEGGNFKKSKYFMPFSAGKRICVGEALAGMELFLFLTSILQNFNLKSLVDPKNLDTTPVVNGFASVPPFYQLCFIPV

[8] = Clearance in Beagle dog at 1 mg/kg, iv; assay type: ADME, organism-based, Canis lupus familiaris; set-up: dose 1 mg/kg, route intravenous; details: in vivo
Rattus norvegicus [9] = test: Analgesic activity in monoiodoacetic acid-induced joint pain rat model assessed as inhibition of differential weight bearing capacity at 1 mg/kg, po bid for 5 days starting 20 days post MIA challenge relative to vehicle treated control; assay type: functional, organism-based; set-up: dose 1 mg/kg
Method in brief: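 MIA knee-joint pain model in rats; repeat oral dosing at 1.0 mg/kg bid for 5 days. Incapacitance efficacy was compared between day 1 and day 5, and plasma exposures were monitored over the period.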

[10] = Drug excretion in rat urine assessed as phase 2 glucuronide metabolite; assay type: ADME
Rattus norvegicus [11] = test: Analgesic activity in monoiodoacetic acid-induced joint pain rat model assessed as inhibition of differential weight bearing capacity compound administered orally post MIA challenge measured 2 hrs after compound dose on day 12 post MIA challenge relative to vehicle treated control; assay type: functional; details: po
Method in brief: (§1)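 MIA knee-joint pain in rats; oral doses of 0.1, 0.3 and 1 mg/kg, with diclofenac 5 mg/kg po as comparator. Differential hind-limb weight bearing was measured by incapacitance tester on day 12 post MIA, 2 h after dosing; n = 5/group; Student's t-test versus vehicle. ED50 was derived from the dose response.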

Rattus norvegicus [12] = test: Toxicity in rat assessed as behavioral impairment up to 30 mg/kg, po by rotorod test; assay type: organism-based; set-up: dose 30 mg/kg, route oral; details: in vivo
Method in brief: (§2)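 Rats were dosed orally up to 30 mg/kg and checked for hypothermia and for rotorod performance. CP-55,940 0.5 mg/kg ip served as positive control.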

[13] = Lipophilicity, log P of the compound; assay type: physicochemical; details: octanol/water
[14] = Aqueous solubility of the compound at pH 6.5; assay type: physicochemical
Method in brief: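 Aqueous solubility measured at pH 6.5.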

[15] = Cmax in Beagle dog at 1 mg/kg, iv and 1 mg/kg, po; assay type: ADME, organism-based, Canis lupus familiaris; details: in vivo
Method in brief: (§3)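 Plasma PK after intravenous and oral dosing at 1 mg/kg each route; male Sprague-Dawley rats and male Beagle dogs. Clearance and steady-state volume from the iv leg, half-life and bioavailability from the po leg.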

[16] = Drug excretion in rat bile assessed as sulfate metabolite; assay type: ADME
Cytochrome P450 3A4 = Cytochrome P450 3A4 (Homo sapiens, UniProt P08684); test: Effect on CYP3A4 (unknown origin) up to 10 uM; assay type: ADME
Chain of Cytochrome P450 3A4 (P08684 whole entry): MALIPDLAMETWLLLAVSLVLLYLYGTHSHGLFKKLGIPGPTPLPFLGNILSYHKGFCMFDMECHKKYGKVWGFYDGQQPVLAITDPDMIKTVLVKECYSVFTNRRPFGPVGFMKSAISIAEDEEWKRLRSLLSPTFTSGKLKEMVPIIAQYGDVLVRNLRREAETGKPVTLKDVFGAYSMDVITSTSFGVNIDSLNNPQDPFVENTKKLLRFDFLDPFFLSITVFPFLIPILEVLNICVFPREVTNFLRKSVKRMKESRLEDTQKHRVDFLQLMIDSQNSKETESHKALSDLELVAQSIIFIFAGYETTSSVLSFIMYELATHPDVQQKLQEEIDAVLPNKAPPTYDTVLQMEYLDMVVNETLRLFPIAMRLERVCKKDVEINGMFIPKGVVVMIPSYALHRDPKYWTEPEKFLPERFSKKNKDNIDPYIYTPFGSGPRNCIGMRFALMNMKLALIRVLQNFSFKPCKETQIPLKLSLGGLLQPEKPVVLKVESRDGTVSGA

[17] = AUC in Sprague-Dawley rat at 1 mg/kg, iv and 1 mg/kg, po; assay type: ADME, organism-based; details: plasma; method in brief: as §3
CYP2C9 = CYP2C9 (Homo sapiens, UniProt P11712); test: Drug metabolism assessed as human CYP2C9-mediated compound turnover; assay type: ADME; details: recombinant enzyme, read-out: Drug metabolism
Chain of CYP2C9 (P11712 whole entry, canonical isoform): as the sequence (P11712 whole entry) above
Method in brief: (§4)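 Oxidative turnover was assessed with recombinant human P450 enzymes to identify which isoforms contribute to metabolite formation.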

[18] = Cmax in Sprague-Dawley rat at 1 mg/kg, iv and 1 mg/kg, po; assay type: ADME, organism-based; details: in vivo; method in brief: as §3
Rattus norvegicus [19] = test: Analgesic activity in monoiodoacetic acid-induced joint pain rat model assessed as inhibition of differential weight bearing capacity at 1 mg/kg, po administered 20 days post MIA challenge co-administered with 3 mg/kg SR-144528 relative to vehicle treated control; assay type: functional, organism-based
Method in brief: (§5)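 Rats got 0.3 mg MIA intra-articular into the right knee and saline into the left on day 0. On day 20 they were randomized and dosed po with vehicle (1% CMC in water with 0.25% Tween 80), agonist 1 mg/kg, SR-144528 3 mg/kg, or antagonist given 30 min before agonist. Incapacitance (differential hind-limb weight bearing) was read 2 h after agonist; n = 6/group; Dunnett's test versus vehicle.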

Rattus norvegicus [20] = test: Toxicity in rat assessed as hypothermia up to 30 mg/kg, po; assay type: organism-based; set-up: dose 30 mg/kg, route oral; details: in vivo; method in brief: as §2
Rattus norvegicus [21] = test: Analgesic activity in monoiodoacetic acid-induced joint pain rat model assessed as inhibition of differential weight bearing capacity at 5 mg/kg, po measured 2 hrs after compound dose on day 12 post MIA challenge relative to vehicle treated control; assay type: functional, organism-based; set-up: dose 5 mg/kg; method in brief: as §1
[22] = Drug excretion in rat urine assessed as sulfate metabolite; assay type: ADME
[23] = Half life in Beagle dog at 1 mg/kg, po; assay type: ADME, organism-based, Canis lupus familiaris; set-up: dose 1 mg/kg, route oral; details: in vivo; method in brief: as §3
CYP3A4 = CYP3A4 (Homo sapiens, UniProt P08684); test: Drug metabolism assessed as human CYP3A4-mediated oxidative compound turnover; assay type: ADME; details: recombinant enzyme, read-out: Drug metabolism; method in brief: as §4
Chain of CYP3A4 (P08684 whole entry): as the sequence (P08684 whole entry) above

[24] = Oral bioavailability in Sprague-Dawley rat at 1 mg/kg; assay type: ADME, organism-based; details: in vivo; method in brief: as §3
[25] = Volume of distribution at steady state in Beagle dog at 1 mg/kg, iv and 1 mg/kg, po; assay type: ADME, organism-based, Canis lupus familiaris; details: in vivo, read-out: Vdss; method in brief: as §3
[26] = Volume of distribution at steady state in Sprague-Dawley rat at 1 mg/kg, iv and 1 mg/kg, po; assay type: ADME, organism-based; details: in vivo, read-out: Vdss; method in brief: as §3
[27] = Dissociation constant, pKa of the compound; assay type: physicochemical
Cytochrome P450 1A2 = molecular target: T2, Cytochrome P450 1A2 (Homo sapiens, UniProt P05177); test: Effect on CYP1A2 (unknown origin) up to 10 uM; assay type: ADME
T2 sequence (P05177 whole entry): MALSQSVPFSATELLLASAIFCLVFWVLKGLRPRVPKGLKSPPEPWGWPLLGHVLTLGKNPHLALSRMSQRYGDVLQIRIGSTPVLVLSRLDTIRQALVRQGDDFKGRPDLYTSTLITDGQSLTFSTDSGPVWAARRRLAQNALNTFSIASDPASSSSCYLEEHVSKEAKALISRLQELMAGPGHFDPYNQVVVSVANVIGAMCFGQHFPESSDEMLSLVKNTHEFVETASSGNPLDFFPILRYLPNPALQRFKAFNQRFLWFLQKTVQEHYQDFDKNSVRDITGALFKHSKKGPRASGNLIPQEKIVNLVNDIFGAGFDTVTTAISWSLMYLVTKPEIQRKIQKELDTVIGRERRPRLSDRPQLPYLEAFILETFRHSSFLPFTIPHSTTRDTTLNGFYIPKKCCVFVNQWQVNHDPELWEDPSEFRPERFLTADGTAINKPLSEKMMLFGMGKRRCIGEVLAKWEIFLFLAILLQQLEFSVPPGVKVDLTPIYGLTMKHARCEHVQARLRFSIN

[28] = Oral bioavailability in Beagle dog at 1 mg/kg; assay type: ADME, organism-based, Canis lupus familiaris; details: in vivo; method in brief: as §3
CYP1A2 = molecular target: T3, CYP1A2 (Homo sapiens, UniProt P05177); test: Drug metabolism assessed as human CYP1A2-mediated compound turnover; assay type: ADME; details: recombinant enzyme, read-out: Drug metabolism; method in brief: as §4
T3 sequence (P05177 whole entry): T2 sequence (P05177 whole entry)

Cytochrome P450 2D6 = Cytochrome P450 2D6 (Homo sapiens, UniProt P10635); test: Effect on CYP2D6 (unknown origin) up to 10 uM; assay type: ADME
Chain of Cytochrome P450 2D6 (P10635 whole entry): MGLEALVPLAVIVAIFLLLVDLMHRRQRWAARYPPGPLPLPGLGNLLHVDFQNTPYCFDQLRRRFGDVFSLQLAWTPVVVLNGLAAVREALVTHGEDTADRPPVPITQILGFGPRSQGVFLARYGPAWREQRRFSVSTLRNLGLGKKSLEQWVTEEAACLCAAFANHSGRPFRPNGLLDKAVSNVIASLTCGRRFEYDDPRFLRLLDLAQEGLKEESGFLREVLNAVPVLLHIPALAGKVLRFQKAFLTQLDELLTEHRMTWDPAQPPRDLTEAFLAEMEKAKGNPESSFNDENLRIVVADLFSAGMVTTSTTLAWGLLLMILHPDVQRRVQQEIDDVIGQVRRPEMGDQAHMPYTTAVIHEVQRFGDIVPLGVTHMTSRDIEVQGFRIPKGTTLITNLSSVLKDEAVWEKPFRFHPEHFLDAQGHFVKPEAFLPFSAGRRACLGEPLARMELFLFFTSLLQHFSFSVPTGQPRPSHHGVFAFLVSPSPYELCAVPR

[29] = Drug excretion in rat bile assessed as phase 2 glucuronide metabolite; assay type: ADME
Rattus norvegicus [30] = test: Analgesic activity in monoiodoacetic acid-induced joint pain rat model assessed as inhibition of differential weight bearing capacity at 1 mg/kg, po administered 20 days post MIA challenge relative to vehicle treated control; assay type: functional, organism-based; set-up: dose 1 mg/kg; method in brief: as §5
[31] = AUC in Beagle dog at 1 mg/kg, iv and 1 mg/kg, po; assay type: ADME, organism-based, Canis lupus familiaris; details: plasma; method in brief: as §3
[32] = Half life in Sprague-Dawley rat at 1 mg/kg, po; assay type: ADME, organism-based; set-up: dose 1 mg/kg, route oral; details: in vivo; method in brief: as §3
MDCK = test: Permeability across MDCK cells expressing human P-gp; assay type: ADME, cell-based, Canis lupus familiaris; details: dog
Method in brief: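 Bi-directional permeability was measured across an MDCK line expressing human P-gp to test whether the compound is a P-gp substrate.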

[33] = Inhibition of GABA gated chloride channel in rat cortex by radioligand binding assay

Compound: Cc1nc(N2CCN(C)CC2)c2nc(-c3ccccc3Cl)n(CC(C)(C)O)c2n1
EC50 (Cannabinoid receptor 1): > 100000 nM
EC50 (Cannabinoid receptor 2 [1]): 5.9 nM
Efficacy (Cannabinoid receptor 2 [2]): 85.4%
metabolised at 0.5 h, 2 µM [3]: 24%
inhibition (Rattus norvegicus [4]): 83%
metabolised at 0.5 h, 2 µM [5]: 92%
metabolised at 0.5 h, 2 µM [6]: 52%

Compound: Cc1nc(N2CCN(C)CC2)c2nc(-c3ccccc3Cl)n([C@H](C)CO)c2n1
clearance [7]: 32 mL/min/kg
Activity (Cytochrome P450 2C9): Not Active
clearance [8]: 38 mL/min/kg
inhibition (Rattus norvegicus [9]): Active
Drug excretion [10]: metabolite_detected
ED50 (Rattus norvegicus [11]): 0.16 mg/kg
Activity (Rattus norvegicus [12]): Toxic
logP [13]: 3.1
EC50 (Cannabinoid receptor 1): > 100000 nM
solubility [14]: 1800 µg/mL (≈ 4490 µM)
EC50 (Cannabinoid receptor 2 [1]): 22.4 nM
Cmax [15]: 43 ng/mL
Drug excretion [16]: metabolite_detected
Efficacy (Cannabinoid receptor 2 [2]): 81.8%
Activity (Cytochrome P450 3A4): Not Active
AUC [17]: 514 ng·h/mL
metabolised (CYP2C9): 80%
metabolised at 0.5 h, 2 µM [3]: 22%
Cmax [18]: 87 ng/mL
inhibition (Rattus norvegicus [19]): inactive
Activity (Rattus norvegicus [20]): Toxic
inhibition (Rattus norvegicus [21]): Active
Drug excretion [22]: metabolite_detected
half-life [23]: 1.7 h
metabolised (CYP3A4): 80%
bioavailability [24]: 38%
inhibition (Rattus norvegicus [4]): 20%
metabolised at 0.5 h, 2 µM [5]: 50%
Vd [25]: 4 L/kg
Vd [26]: 6 L/kg
pKa [27]: 7.5
Activity (Cytochrome P450 1A2): Not Active
bioavailability [28]: 23%
metabolised (CYP1A2): 80%
Activity (Cytochrome P450 2D6): Not Active
Drug excretion [29]: metabolite_detected
metabolised at 0.5 h, 2 µM [6]: 42%
inhibition (Rattus norvegicus [30]): Active
AUC [31]: 437 ng·h/mL
half-life [32]: 2.3 h
permeability (MDCK): impermeable

logP [13]: 3.2
solubility [14]: 100 µg/mL (≈ 234 µM)
Ki [33]: 2200 nM
inhibition (Rattus norvegicus [4]): 85%
pKa [27]: 7.2
bioavailability [28]: 76%
Compound: Cc1nc(N2CCN(C)CC2)c2nc(-c3ccccc3Cl)n(C3CCOCC3)c2n1 [LY2828360]

Compound: CCN1CCN(c2nc(C)nc3c2nc(-c2ccccc2Cl)n3CCOC)CC1
inhibition (Rattus norvegicus [4]): 97%
